Source: ChEMBL document CHEMBL5674883, “The Heterochromatin Landscape in Migrating Cells and the Importance of H3K27me3 for Associated Transcriptome Alterations” (Cells, 2018)

Assays:
Type in all cases: cell-based
[1] = biological target: T1, RNA polymerase II (Mus musculus) (UniProt P08775+Q8CFI7+P97760+A0A3Q4L2S8+Q80UW8+P61219+P62488+Q923G2+P60898+O08740+Q63871+P62876); test: Inhibition of RNA polymerase II in mouse B16-F1 migrating cells assessed as fold change in Psip1-RNA stability at 0.1 mM measured by […] analysis relative to control cells
[2] = biological target: T1, RNA polymerase II (Mus musculus); test: Inhibition of RNA polymerase II in mouse B16-F1 migrating cells assessed as fold change in Ets1-RNA stability at 0.1 mM measured by […] analysis relative to control cells
Method in brief: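 Mouse B16-F1 melanoma cells grown to confluence on fibronectin in DMEM/10% FCS at 37 °C, 7% CO2. Migration induced by multiple scratches and 3 h incubation; unscratched controls. DRB 0.1 mM added 3 h before lysis. RNA from poly A-selected mRNA was sequenced (RNA-seq, three replicates per DRB group). Fold change computed for DRB-treated migrating vs DRB-treated control cells; cutoffs fold change >1.3, FDR <0.05.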

[3] = biological target: T1, RNA polymerase II (Mus musculus); test: Inhibition of RNA polymerase II in mouse B16-F1 migrating cells assessed as fold change in Sh3bgrl3-RNA stability at 0.1 mM measured by […] analysis relative to control cells
[4] = biological target: T1, RNA polymerase II (Mus musculus); test: Inhibition of RNA polymerase II in mouse B16-F1 migrating cells assessed as fold change in Nrp1-RNA stability at 0.1 mM measured by […] analysis relative to control cells
[5] = biological target: T1, RNA polymerase II (Mus musculus); test: Inhibition of RNA polymerase II in mouse B16-F1 migrating cells assessed as fold change in Samd14-RNA stability at 0.1 mM measured by […] analysis relative to control cells
[6] = biological target: T1, RNA polymerase II (Mus musculus); test: Inhibition of RNA polymerase II in mouse B16-F1 migrating cells assessed as fold change in Tmsb10-RNA stability at 0.1 mM measured by […] analysis relative to control cells
[7] = biological target: T1, RNA polymerase II (Mus musculus); test: Inhibition of RNA polymerase II in mouse B16-F1 migrating cells assessed as fold change in Alkbh2-RNA stability at 0.1 mM measured by […] analysis relative to control cells
[8] = biological target: T1, RNA polymerase II (Mus musculus); test: Inhibition of RNA polymerase II in mouse B16-F1 migrating cells assessed as fold change in BC004004-RNA stability at 0.1 mM measured by […] analysis relative to control cells
[9] = biological target: T1, RNA polymerase II (Mus musculus); test: Inhibition of RNA polymerase II in mouse B16-F1 migrating cells assessed as fold change in Lgals3-RNA stability at 0.1 mM measured by ChIP-seq analysis relative to control cells
[10] = biological target: T1, RNA polymerase II (Mus musculus); test: Inhibition of RNA polymerase II in mouse B16-F1 migrating cells assessed as fold change in Zfp367-RNA stability at 0.1 mM measured by […] analysis relative to control cells
[11] = biological target: T1, RNA polymerase II (Mus musculus); test: Inhibition of RNA polymerase II in mouse B16-F1 migrating cells assessed as fold change in Fxr1-RNA stability at 0.1 mM measured by ChIP-seq analysis relative to control cells
[12] = biological target: T1, RNA polymerase II (Mus musculus); test: Inhibition of RNA polymerase II in mouse B16-F1 migrating cells assessed as fold change in Larp4-RNA stability at 0.1 mM measured by ChIP-seq analysis relative to control cells
[13] = biological target: Histone-lysine N-methyltransferase EZH2 (Mus musculus) (UniProt Q61188); test: Inhibition of EZH2 in mouse B16-F1 migrating cells assessed as fold change in H3K27me3-buffered regulated Fam184b-mRNA expression at 3 uM measured by […] analysis relative to control cells
Method in brief: (§1)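 Confluent B16-F1 cells on fibronectin-coated plates, cultured at 37 °C and 7% CO2, were scratched at multiple sites to induce migration. They were then held 3 h in growth medium containing 3 µM GSK343, with the inhibitor added 3 h before lysis. Unscratched cells served as controls. Poly A mRNA was analysed by RNA-seq (n=3 GSK343, n=5 controls). Linear models removed batch effects, and buffered genes were those altered only under GSK343 (FDR <0.05, fold change >1.3).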

[14] = biological target: Histone-lysine N-methyltransferase EZH2 (Mus musculus) (UniProt Q61188); test: Inhibition of EZH2 in mouse B16-F1 migrating cells assessed as fold change in H3K27me3-independent regulated Bnip3-mRNA expression at 3 uM measured by […] analysis relative to control cells
Method in brief: (§2)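 Confluent B16-F1 cells on fibronectin-coated plates were scratched at multiple sites, washed once with DMEM and left to migrate 3 h in growth medium (37 °C, 7% CO2); unscratched cells served as control. GSK343 (3 µM) was added 3 h before lysis. Poly A mRNA was sequenced (RNA-seq), with 5 replicates for untreated and 3 for treated cells. Differential expression was called by linear model with batch correction, at FDR <0.05 and fold change ≥1.3.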

[15] = biological target: Histone-lysine N-methyltransferase EZH2 (Mus musculus) (UniProt Q61188); test: Inhibition of EZH2 in mouse B16-F1 migrating cells assessed as fold change in H3K27me3-independent regulated Aldoc-mRNA expression at 3 uM measured by ChIP-seq analysis relative to control cells; method in brief: as §2
[16] = biological target: Histone-lysine N-methyltransferase EZH2 (Mus musculus) (UniProt Q61188); test: Inhibition of EZH2 in mouse B16-F1 migrating cells assessed as fold change in H3K27me3-buffered regulated Rnf145-mRNA expression at 3 uM measured by […] analysis relative to control cells; method in brief: as §2
[17] = biological target: Histone-lysine N-methyltransferase EZH2 (Mus musculus) (UniProt Q61188); test: Inhibition of EZH2 in mouse B16-F1 migrating cells assessed as fold change in H3K27me3-buffered regulated Tfcp2-mRNA expression at 3 uM measured by […] analysis relative to control cells; method in brief: as §2
[18] = biological target: Histone-lysine N-methyltransferase EZH2 (Mus musculus) (UniProt Q61188); test: Inhibition of EZH2 in mouse B16-F1 migrating cells assessed as fold change in H3K27me3-buffered regulated Gulp1-mRNA expression at 3 uM measured by […] analysis relative to control cells; method in brief: as §1
[19] = biological target: Histone-lysine N-methyltransferase EZH2 (Mus musculus) (UniProt Q61188); test: Inhibition of EZH2 in mouse B16-F1 migrating cells assessed as fold change in H3K27me3-independent regulated Ahnak-mRNA expression at 3 uM measured by […] analysis relative to control cells; method in brief: as §2
[20] = biological target: Histone-lysine N-methyltransferase EZH2 (Mus musculus) (UniProt Q61188); test: Inhibition of EZH2 in mouse B16-F1 migrating cells assessed as fold change in H3K27me3-independent regulated Csrnp1-mRNA expression at 3 uM measured by […] analysis relative to control cells; method in brief: as §2
[21] = biological target: Histone-lysine N-methyltransferase EZH2 (Mus musculus) (UniProt Q61188); test: Inhibition of EZH2 in mouse B16-F1 migrating cells assessed as fold change in H3K27me3-independent regulated Maff-mRNA expression at 3 uM measured by […] analysis relative to control cells; method in brief: as §2
[22] = biological target: Histone-lysine N-methyltransferase EZH2 (Mus musculus) (UniProt Q61188); test: Inhibition of EZH2 in mouse B16-F1 migrating cells assessed as fold change in H3K27me3-buffered regulated Mef2d-mRNA expression at 3 uM measured by […] analysis relative to control cells; method in brief: as §1
[23] = biological target: Histone-lysine N-methyltransferase EZH2 (Mus musculus) (UniProt Q61188); test: Inhibition of EZH2 in mouse B16-F1 migrating cells assessed as fold change in H3K27me3-dependent regulated Cxxc5-mRNA expression at 3 uM measured by […] analysis relative to control cells; method in brief: as §2
[24] = biological target: Histone-lysine N-methyltransferase EZH2 (Mus musculus) (UniProt Q61188); test: Inhibition of EZH2 in mouse B16-F1 migrating cells assessed as fold change in H3K27me3-independent regulated Dusp10-mRNA expression at 3 uM measured by […] analysis relative to control cells; method in brief: as §2

Histone-lysine N-methyltransferase EZH2 (Mus musculus), sequence (Q61188 whole entry): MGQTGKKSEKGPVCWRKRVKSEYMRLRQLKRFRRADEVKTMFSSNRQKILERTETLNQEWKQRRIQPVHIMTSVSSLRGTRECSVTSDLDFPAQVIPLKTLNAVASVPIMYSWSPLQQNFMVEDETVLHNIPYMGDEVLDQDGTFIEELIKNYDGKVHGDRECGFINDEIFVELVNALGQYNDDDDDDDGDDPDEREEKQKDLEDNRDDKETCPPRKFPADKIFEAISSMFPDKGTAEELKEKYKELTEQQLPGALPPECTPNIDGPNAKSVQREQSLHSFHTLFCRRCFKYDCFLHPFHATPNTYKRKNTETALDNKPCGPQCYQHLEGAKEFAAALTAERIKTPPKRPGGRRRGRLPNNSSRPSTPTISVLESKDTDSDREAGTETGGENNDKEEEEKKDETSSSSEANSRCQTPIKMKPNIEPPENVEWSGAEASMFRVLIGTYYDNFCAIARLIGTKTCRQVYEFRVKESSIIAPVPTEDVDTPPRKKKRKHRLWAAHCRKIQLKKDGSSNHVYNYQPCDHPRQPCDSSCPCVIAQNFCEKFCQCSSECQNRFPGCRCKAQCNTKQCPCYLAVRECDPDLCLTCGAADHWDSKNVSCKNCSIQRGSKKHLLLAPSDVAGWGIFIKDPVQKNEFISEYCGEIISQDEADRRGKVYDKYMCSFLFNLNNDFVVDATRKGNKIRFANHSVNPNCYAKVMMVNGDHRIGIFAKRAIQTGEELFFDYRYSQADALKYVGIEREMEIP

## OC[C@H]1O[C@@H](n2cnc3cc(Cl)c(Cl)cc32)[C@H](O)[C@@H]1O
[1]
  log2FC: -0.83
[2]
  log2FC: -0.65
[3]
  log2FC: 0.55
[4]
  log2FC: -0.73
[5]
  log2FC: 0.46
[6]
  log2FC: 0.62
[7]
  log2FC: 0.66
[8]
  log2FC: 0.39
[9]
  log2FC: 0.95
[10]
  log2FC: -0.87
[11]
  log2FC: -0.67
[12]
  log2FC: -0.9

## CCCc1cc(C)[nH]c(=O)c1CNC(=O)c1cc(-c2ccnc(N3CCN(C)CC3)c2)cc2c1cnn2C(C)C
[13]
  log2FC: -0.72
[14]
  log2FC: 0.68
[15]
  log2FC: 0.69
[16]
  log2FC: -0.49
[17]
  log2FC: -0.38
[18]
  log2FC: -0.44
[19]
  log2FC: 0.4
[20]
  log2FC: 0.64
[21]
  log2FC: 0.76
[22]
  log2FC: 0.41
[23]
  log2FC: 0.23
[24]
  log2FC: 0.57
